Measurements reported in ChEMBL document CHEMBL1130003, “Synthesis and ligand binding of nortropane derivatives: N-substituted 2beta-carbomethoxy-3beta-(4'-iodophenyl)nortropane and N-(3-iodoprop-(2E)-enyl)-2beta-carbomethoxy-3beta-(3',4'-disubstituted phenyl)nortropane. New high-affinity and selective compounds for the dopamine transporter” (J Med Chem, 1997).

Columns and labels:
[1] = molecular target: Sodium-dependent dopamine transporter (Rattus norvegicus, UniProt P23977); test: Displacement of [3H]GBR-12935 from dopamine transporter (DAT) in rat brain membranes; assay type: cell membranes
Chain of Sodium-dependent dopamine transporter (P23977 whole entry): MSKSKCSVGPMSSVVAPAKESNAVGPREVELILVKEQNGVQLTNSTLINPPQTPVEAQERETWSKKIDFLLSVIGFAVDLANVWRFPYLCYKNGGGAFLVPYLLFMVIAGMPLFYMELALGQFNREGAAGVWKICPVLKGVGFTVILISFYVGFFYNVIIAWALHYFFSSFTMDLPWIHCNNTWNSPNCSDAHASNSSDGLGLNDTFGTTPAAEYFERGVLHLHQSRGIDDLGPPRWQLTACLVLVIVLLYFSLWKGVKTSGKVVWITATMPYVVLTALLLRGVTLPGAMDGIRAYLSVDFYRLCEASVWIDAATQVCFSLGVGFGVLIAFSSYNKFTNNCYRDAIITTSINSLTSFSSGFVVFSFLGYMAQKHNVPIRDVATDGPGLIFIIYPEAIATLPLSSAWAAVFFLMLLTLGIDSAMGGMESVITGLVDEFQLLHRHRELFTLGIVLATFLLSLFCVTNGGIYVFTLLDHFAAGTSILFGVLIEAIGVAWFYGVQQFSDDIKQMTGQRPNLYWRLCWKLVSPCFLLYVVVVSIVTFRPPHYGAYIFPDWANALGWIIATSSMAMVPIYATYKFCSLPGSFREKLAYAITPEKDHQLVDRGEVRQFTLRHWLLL
Summary of the method: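 Rat striatum crude membranes (100 µg protein) in sodium hydrogenocarbonate buffer pH 7.5 with 0.01% BSA. [3H]GBR-12935 1 nM (Kd 1.6 nM). Competitor 10^-5 to 10^-10 M. Incubation 37 °C, 1 h, then glass fiber filtration, ice-cold wash, beta counting. Nonspecific binding with 10^-6 M mazindol. Run in duplicate. Ki by Cheng-Prusoff.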

[2] = molecular target: Norepinephrine transporter (Rattus norvegicus, UniProt Q9WTR4); test: Displacement of [3H]nisoxetine from norepinephrine transporter (NET) in rat brain membranes; assay type: cell membranes
Chain of Norepinephrine transporter (Q9WTR4 whole entry): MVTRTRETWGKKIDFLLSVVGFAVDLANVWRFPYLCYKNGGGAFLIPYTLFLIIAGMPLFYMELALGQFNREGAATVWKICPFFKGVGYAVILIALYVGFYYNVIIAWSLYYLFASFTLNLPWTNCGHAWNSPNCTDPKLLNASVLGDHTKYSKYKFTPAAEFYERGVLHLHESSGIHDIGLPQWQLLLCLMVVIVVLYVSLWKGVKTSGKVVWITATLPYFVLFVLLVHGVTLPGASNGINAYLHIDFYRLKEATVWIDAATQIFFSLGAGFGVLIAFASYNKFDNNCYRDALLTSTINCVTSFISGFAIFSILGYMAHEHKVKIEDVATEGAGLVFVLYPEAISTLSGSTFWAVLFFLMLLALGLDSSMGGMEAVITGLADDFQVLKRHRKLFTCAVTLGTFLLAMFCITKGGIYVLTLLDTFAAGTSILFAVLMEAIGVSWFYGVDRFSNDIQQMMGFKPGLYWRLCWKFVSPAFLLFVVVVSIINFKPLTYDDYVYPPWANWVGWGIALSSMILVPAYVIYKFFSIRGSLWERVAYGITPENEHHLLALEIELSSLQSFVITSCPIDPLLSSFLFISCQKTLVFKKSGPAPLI
Summary of the method: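 Rat frontoparietal cortex crude membranes in 50 mM Tris-HCl pH 7.4, 120 mM NaCl, 5 mM KCl. [3H]nisoxetine 0.5 nM (Kd 1.3 nM). Competitor 10^-5 to 10^-10 M. Incubation 2 °C, 5 h, then filtration, wash, beta counting. Nonspecific binding with 10^-6 M desipramine. Run in duplicate. Ki from IC50 by Cheng-Prusoff.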

[3] = molecular target: Sodium-dependent serotonin transporter (Rattus norvegicus, UniProt P31652); test: Displacement of [3H]- paroxetine from serotonin transporter (5-HTT) in rat brain membranes; assay type: cell membranes
Chain of Sodium-dependent serotonin transporter (P31652 whole entry): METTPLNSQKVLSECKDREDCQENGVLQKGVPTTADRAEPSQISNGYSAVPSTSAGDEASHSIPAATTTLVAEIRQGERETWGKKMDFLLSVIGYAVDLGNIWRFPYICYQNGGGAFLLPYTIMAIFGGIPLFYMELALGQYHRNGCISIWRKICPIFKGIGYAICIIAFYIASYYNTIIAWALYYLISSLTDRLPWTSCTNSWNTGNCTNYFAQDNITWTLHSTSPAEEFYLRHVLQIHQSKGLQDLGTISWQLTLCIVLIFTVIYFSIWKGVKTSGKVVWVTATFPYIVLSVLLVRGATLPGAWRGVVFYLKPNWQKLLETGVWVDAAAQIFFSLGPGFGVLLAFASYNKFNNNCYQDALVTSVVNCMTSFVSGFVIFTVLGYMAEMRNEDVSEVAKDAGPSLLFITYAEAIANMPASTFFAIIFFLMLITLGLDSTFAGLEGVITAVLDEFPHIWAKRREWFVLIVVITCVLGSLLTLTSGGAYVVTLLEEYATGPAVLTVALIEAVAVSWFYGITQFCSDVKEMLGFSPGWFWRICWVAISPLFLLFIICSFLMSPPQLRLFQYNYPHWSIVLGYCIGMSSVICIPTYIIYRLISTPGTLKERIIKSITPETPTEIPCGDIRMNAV
Summary of the method: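 Rat frontoparietal cortex crude membranes in 50 mM Tris-HCl pH 7.4 with 120 mM NaCl, 5 mM KCl. [3H]paroxetine 0.5 nM (Kd 0.5 nM). Competitor 10^-5 to 10^-10 M. Incubation 22 °C, 1 h, then glass fiber filtration, ice-cold wash, beta counting. Nonspecific binding with 10^-6 M fluvoxamine. Run in duplicate. Ki from IC50 by Cheng-Prusoff.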

[4] = molecular target: Monoamine transporters; serotonin & dopamine (Rattus norvegicus) (UniProt P31652+P23977); test: Selectivity index for serotonin and dopamine transporters; assay type: protein assay
Chain of Monoamine transporters; serotonin & dopamine (Rattus norvegicus) (P23977 whole entry, looked up): as the sequence (P23977 whole entry) above
Chain of Monoamine transporters; serotonin & dopamine (Rattus norvegicus) (P31652 whole entry, looked up): as the sequence (P31652 whole entry) above

[5] = molecular target: Monoamine transporters; Norepininephrine & dopamine (Rattus norvegicus) (UniProt P23977+Q9WTR4); test: Selectivity index for norepinephrine and dopamine transporters; assay type: protein assay

Row | SMILES | Ki [1] | Ki [2] | Ki [3] | Selectivity [4] | Selectivity [5]
1 | COC(=O)[C@@H]1C2CC[C@H](C[C@@H]1c1ccc(I)cc1)N2C | 27 nM | 80 nM | 3 nM | 0.1 | 2.9
2 | COC(=O)[C@H]1C(c2ccc(I)cc2)C[C@H]2CCC1N2C/C=C/I (stereo not given in full) | 30 nM | 295 nM | 960 nM | 32 | 9.8
3 | COC(=O)[C@H]1C(c2ccccc2)C[C@H]2CCC1N2C/C=C/I (stereo not given in full) | 113 nM | > 1000 nM | 100 nM | 0.8 | > 8.8
4 | C#CCN1C2CC[C@@H]1CC(c1ccc(I)cc1)[C@@H]2C(=O)OC (stereo not given in full) | 14 nM | > 1000 nM | 100 nM | 7.1 | > 71
5 | C/C=C/CN1C2CC[C@@H]1CC(c1ccc(I)cc1)[C@@H]2C(=O)OC (stereo not given in full) | 15 nM | 400 nM | 75 nM | 5 | 26.6
6 | COC(=O)[C@@H]1C2CCC(C[C@@H]1c1ccc(Cl)c(Cl)c1)N2C/C=C/I (stereo not given in full) | 29 nM | 500 nM | 50 nM | 1.7 | 17.2
7 | C=C(Br)CN1C2CC[C@@H]1CC(c1ccc(I)cc1)[C@@H]2C(=O)OC (stereo not given in full) | 30 nM | > 1000 nM | 200 nM | 6.6 | > 33
8 | COC(=O)[C@@H]1C2CCC(C[C@@H]1c1ccc(C)cc1)N2C/C=C/I (stereo not given in full) | 17 nM | > 1000 nM | 500 nM | 29.4 | > 58
9 | COC(=O)[C@H]1C(c2ccc(I)cc2)C[C@H]2CCC1N2Cc1ccccc1C (stereo not given in full) | 93 nM | > 1000 nM | 225 nM | 2.4 | > 10.6
10 | CCCc1ccc(C2C[C@H]3CCC([C@H]2C(=O)OC)N3C/C=C/I)cc1 (stereo not given in full) | 500 nM | 750 nM | 300 nM | 0.6 | 1.5
11 | COC(=O)[C@H]1C(c2ccc(C(C)C)cc2)C[C@H]2CCC1N2C/C=C/I (stereo not given in full) | 500 nM | > 1000 nM | 450 nM | 0.9 | > 2
12 | COC(=O)[C@@H]1C2CCC(C[C@@H]1c1ccc(I)cc1)N2Cc1ccccc1 (stereo not given in full) | 42 nM | 600 nM | 100 nM | 2.3 | 14.2
